In ChEMBL document CHEMBL1128321, “Piperazinylalkyl heterocycles as potential antipsychotic agents” (J Med Chem, 1995):

Legend:
[1] = system: Rattus norvegicus; experiment: Conditioned avoidance response activity was determined by the ability to block the conditioned avoidance of a foot shock at 5 mg/kg(ip); assay type: functional
Method in brief: (§1)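 Male Fischer 344 rats (300–500 g) trained on a discrete-trial single-lever task, pressing the lever to avoid an impending shock; block of responding read at time of peak effect. Escape loss = percent of animals failing to escape the shock; >20% escape loss with CAR inhibition taken as potential for sedation.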

[2] = biological target: T1, 5-hydroxytryptamine receptor 1A (Rattus norvegicus, UniProt P19327); experiment: Binding affinity was determined against 5-hydroxytryptamine 1A receptor using […]
T1 sequence (P19327 whole entry): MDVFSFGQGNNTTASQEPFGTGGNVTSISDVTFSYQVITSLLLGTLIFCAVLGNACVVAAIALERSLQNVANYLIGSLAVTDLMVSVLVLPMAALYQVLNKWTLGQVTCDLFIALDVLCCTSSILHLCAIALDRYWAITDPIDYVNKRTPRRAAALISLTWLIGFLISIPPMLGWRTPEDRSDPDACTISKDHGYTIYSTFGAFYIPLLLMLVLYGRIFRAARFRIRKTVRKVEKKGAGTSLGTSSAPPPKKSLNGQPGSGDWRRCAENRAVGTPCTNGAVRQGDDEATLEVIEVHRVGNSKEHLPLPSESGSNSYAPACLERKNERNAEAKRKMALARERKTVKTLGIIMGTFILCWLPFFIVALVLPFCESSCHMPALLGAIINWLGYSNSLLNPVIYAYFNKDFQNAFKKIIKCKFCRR

[3] = system: Rattus norvegicus; experiment: Percentage of animals failing to escape shock was measured, affording a rough index for nonspecific sedation at 5 mg/kg(ip)
[4] = Stability half-life at pH-2; assay type: physicochemical
Method in brief: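 Half-life measured in solution at pH 2, about 3 × 10⁻³ M compound in citric acid–phosphate buffer at 22 °C.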

[5] = system: Rattus norvegicus; experiment: Conditioned avoidance response activity was determined by the ability to block the conditioned avoidance of a foot shock at 15 mg/kg(ip); assay type: functional; method in brief: as §1

| Structure (SMILES) | inhibition in vivo at 5 mg/kg [1] [%] | Ki [2] [nM] | Esc loss [3] [%] | half-life [4] [h] | inhibition in vivo at 15 mg/kg [5] [%] |
| --- | --- | --- | --- | --- | --- |
| CC(C)Oc1ccccc1N1CCN(Cc2cc(C(=O)N3CCCCCC3)cs2)CC1.Cl | 45 | 0.41 | 4 |  |  |
| CC(C)Oc1ccccc1N1CCN(Cc2ccc(CCN3CCCCC3=O)n2C)CC1.Cl | 77 |  | 27 | < 0.217 |  |
| CC(C)Oc1ccccc1N1CCN(CCc2ccc(C(=O)C(=O)N3CCOCC3)n2C)CC1.O=C(O)CCC(=O)O | 2 | 9.4 | 0 | 85 |  |
| CC(C)Oc1ccccc1N1CCN(Cc2cc(CO)no2)CC1 | 29 |  | 1 | 57.7 |  |
| COc1ccccc1N1CCN(CCc2ccc(C(=O)C(=O)N3CCCCC3)n2C)CC1.O=C(O)CCC(=O)O | 45 | 25 | 26 |  |  |
| CCCCC(=O)N(C)Cc1ccc(CN2CCN(c3ccccc3OC)CC2)n1C.O=C(O)CCC(=O)O | 2 | 4.5 | 1 |  |  |
| CC(=O)N(C)Cc1ccc(CN2CCN(c3ccccc3OC(C)C)CC2)n1C.O=C(O)CCC(=O)O | 63 | 12 | 2 | 1.17 |  |
| CC(C)Oc1ccccc1N1CCN(Cc2ccc(C(=O)N3CCCCCC3)s2)CC1.Cl | 8 | 3.2 | 3 |  |  |
| CC(C)Oc1ccccc1N1CCN(Cc2ccc(C(=O)N3CCCCC3)n2C)CC1.Cl |  |  | 5 |  | 56 |
| COc1ccccc1N1CCN(Cc2ccc(CNC(C)=O)n2C)CC1.O=C(O)CCC(=O)O | 14 |  | 3 |  |  |
| CC(C)Oc1ccccc1N1CCN(Cc2cccc(CN3CCCCC3=O)n2)CC1.Cl | 85 | 829 | 15 | 70.3 |  |
| CC(C)Oc1ccccc1N1CCN(Cc2ccc(CN3CCCCC3=O)s2)CC1.Cl | 58 | 3.1 | 3 |  |  |
| CC(C)Oc1ccccc1N1CCN(Cc2cc(C(=O)N3CCCCC3)cs2)CC1.Cl | 72 | 2.5 | 34 |  |  |
| CC(C)Oc1ccccc1N1CCN(Cc2ccc(CN(C)C(=O)C(C)C)n2C)CC1.O=C(O)CCC(=O)O | 3 | 0.84 | 0 | 1.07 |  |
| COc1ccccc1N1CCN(Cc2ccc(CN(C(=O)C3CCCCC3)C(C)C)n2C)CC1.O=C(O)CCC(=O)O | 36 | 11 | 26 |  |  |
| CCCCS(=O)(=O)N(C)Cc1ccc(CN2CCN(c3ccccc3OC(C)C)CC2)n1C.O=C(O)CCC(=O)O | 2 | 18 | 0 | 2.5 |  |
| COc1ccccc1N1CCN(Cc2ccc(CN3CCCCC3=O)o2)CC1.O=C(O)CCC(=O)O |  | 38 | 0 |  | 10 |
| COc1ccccc1N1CCN(Cc2ccc(CN3CCCCCC3=O)o2)CC1.O=C(O)CCC(=O)O |  | 27 | 11 |  | 93 |
| CNC(=O)c1ccc(CN2CCN(c3ccccc3OC(C)C)CC2)n1C.O=C(O)CCC(=O)O | 15 | 57 | 0 | 72.4 |  |
| CC(C)Oc1ccccc1N1CCN(Cc2cccc(C(=O)N3CCCCC3)c2)CC1 [MAZAPERTINE] | 98 |  |  |  |  |
| CC(C)Oc1ccccc1N1CCN(Cc2ccc(CN(C(=O)C(C)C)C(C)C)n2C)CC1.O=C(O)CCC(=O)O | 0 | 1.9 | 0 |  |  |

| Structure (SMILES) | inhibition in vivo at 5 mg/kg [1] [%] | Ki [2] [nM] | Esc loss [3] [%] | half-life [4] [h] | inhibition in vivo at 15 mg/kg [5] [%] |
| --- | --- | --- | --- | --- | --- |
| CC(C)Oc1ccccc1N1CCN(CC2CC(CO)=NO2)CC1 (configuration not stated) | 96 | 120 | 26 | 60.9 |  |
| CC(C)Oc1ccccc1N1CCN(CC2CC(CN3CCCCC3=O)=NO2)CC1 (configuration not stated) | 69 | 10 | 20 |  |  |
| CC(C)NC(=O)c1ccc(CN2CCN(c3ccccc3OC(C)C)CC2)n1C.O=C(O)CCC(=O)O | 1 | 48 | 0 | 382 |  |
| CC(C)Oc1ccccc1N1CCN(Cc2ccc(CN(C(=O)C3CCCCC3)C(C)C)n2C)CC1.O=C(O)CCC(=O)O | 13 | 4.7 | 0 |  |  |
| CCCCS(=O)(=O)N(C)Cc1ccc(CN2CCN(c3ccccc3OC)CC2)n1C.O=C(O)CCC(=O)O | 7 | 7.1 | 1 | 3.7 |  |
| COc1ccccc1N1CCN(Cc2ccc(CN(C)S(=O)(=O)C(C)C)n2C)CC1.O=C(O)CCC(=O)O | 6 | 39 | 0 | 2.17 |  |
| O=C(O)CCC(=O)O.O=C1CCCCN1Cc1ccc(CN2CCN(c3cccc4ccoc34)CC2)s1 | 63 | 0.07 | 5 |  |  |
| CCCCC(=O)N(C)Cc1ccc(CN2CCN(c3ccccc3OC(C)C)CC2)n1C.O=C(O)CCC(=O)O | 4 | 0.25 | 0 |  |  |
| Cl.O=C(c1ccc(CN2CCN(c3cccc4ccoc34)CC2)s1)N1CCCCC1 | 3 | 0.63 | 0 |  |  |
| COc1ccccc1N1CCN(Cc2ccc(CN(C)S(C)(=O)=O)n2C)CC1.O=C(O)CCC(=O)O | 23 | 11 | 4 | 2.87 |  |
| CCCN(Cc1ccc(CN2CCN(c3ccccc3OC)CC2)n1C)S(=O)(=O)c1ccccc1 |  |  | 0 |  | 0 |
| COc1ccccc1N1CCN(Cc2ccc(CN(Cc3ccccc3)C(C)=O)n2C)CC1.O=C(O)CCC(=O)O | 3 |  | 0 |  |  |
| COc1ccccc1N1CCN(Cc2ccc(CN(C)C(C)=O)n2C)CC1.O=C(O)CCC(=O)O | 52 | 39 | 2 |  |  |
| COc1ccccc1N1CCN(Cc2ccc(CN(Cc3ccccc3)C(=O)c3ccccc3)n2C)CC1.O=C(O)CCC(=O)O | 8 |  | 0 |  |  |
| CC(C)Oc1ccccc1N1CCN(Cc2cc(CN3CCCCC3=O)no2)CC1.Cl | 0 | 94 | 0 | 18.3 |  |
| CC(C)Oc1ccccc1N1CCN(Cc2ccc(C(=O)N3CCCCC3)s2)CC1.O=C(O)CCC(=O)O | 56 | 4.2 | 18 |  |  |
| COc1ccccc1N1CCN(Cc2ccc(CCN3CCCCC3=O)n2C)CC1.Cl | 75 |  | 9 | < 0.117 |  |
| COc1ccccc1N1CCN(Cc2ccc(CN(C(C)=O)C(C)C)n2C)CC1.O=C(O)CCC(=O)O | 8 | 16 | 0 |  |  |
| COc1ccccc1N1CCN(Cc2ccc(CN(C(C)C)S(C)(=O)=O)n2C)CC1 | 1 |  | 0 |  |  |
| CC(C)Oc1ccccc1N1CCN(Cc2ccc(CN(C)S(C)(=O)=O)n2C)CC1.O=C(O)CCC(=O)O | 8 |  | 0 | 3.7 |  |
